We go through ten compounds from ChEMBL document CHEMBL1944577, “Synthesis, evaluation and docking studies on 3-alkoxy-4-methanesulfonamido acetophenone derivatives as non ulcerogenic anti-inflammatory agents” (Eur J Med Chem, 2012).

SMILES strings stand for the structures.

For data set [1], the system named is Rattus norvegicus. Kind of data set: Antiinflammatory activity in po dosed Wistar rat assessed as inhibition of carrageenan-induced paw oedema compound administered 30 mins after carrageenan challenge measured after 5 hrs by plethysmograph analysis. It counts as functional. The essentials:
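Carrageenan paw edema in Wistar rats (150–200 g, either sex, n = 6 per group): 0.1 ml 1% w/v carrageenan injected into the left plantar region. Compounds were suspended in 0.5% w/v CMC and dosed orally 30 min post-challenge at three graded doses. Plethysmographic (mercury displacement) paw volume was read to 5 h. ED50 was derived from the three-dose responses.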
On the technique in general: Carrageenan injected into the paw causes an acute inflammation.

In data set [2] the test system is Rattus norvegicus. Kind of data set: Ulcerogenicity in Wistar rat assessed as lesion score at 100 mg/kg, po after 6 hrs. It counts as toxicity, organism-based. Also on record: dose 100 mg/kg, route oral. The settings on record: in vivo. In short, it runs like this: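 Wistar rats of either sex (150–200 g, n = 6) were dosed orally and killed by cervical dislocation 6 h later. Stomachs were inflated with 2% formalin, fixed 10 min, and opened along the greater curvature. Lesions were examined under a dissecting microscope (10x grid). Longest lesion diameters were summed per animal as the lesion score (mm), then averaged per group.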

Data set [3] deals with Rattus norvegicus. Kind of data set: Antiinflammatory activity in Wistar rat assessed as inhibition of carrageenan-induced paw oedema at 100 mg/kg, po dosed 30 mins after carrageenan challenge measured after 5 hrs by plethysmograph analysis relative to control. It is filed as functional. In short, it runs like this: (§1)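 Wistar rats (150–200 g, either sex) in groups of six. Carrageenan 1% w/v in saline, 0.1 ml, injected into the plantar left hind paw. Compound was given p.o. 30 min later as a suspension in 0.5% w/v CMC; controls received CMC. Paw volume was read by mercury-displacement plethysmograph at 0–5 h. % reduction = (1 − Vt/Vc)×100 versus control, at 5 h.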

Data set [4] deals with Rattus norvegicus. Kind of data set: Antiinflammatory activity in Wistar rat assessed as inhibition of carrageenan-induced paw oedema at 30 mg/kg, po dosed 30 mins after carrageenan challenge measured after 5 hrs by plethysmograph analysis relative to control. It counts as functional. In short, it runs like this: as §1
Data set [5] has as its system Rattus norvegicus. Put plainly: Antiinflammatory activity in Wistar rat assessed as inhibition of carrageenan-induced paw oedema at 10 mg/kg, po dosed 30 mins after carrageenan challenge measured after 5 hrs by plethysmograph analysis relative to control. It is filed as functional. The essentials:
as §1

As to `CC(=O)c1ccc(NS(C)(=O)=O)c(OC2CCCCC2)c1`, the median effective dose (ED50) in data set [1] is 2.23 mg/kg. For the same compound, the UI in data set [2] is listed as 3 mm. The inhibition in vivo at 100 mg/kg in data set [3] is 73.7%.

As for `CS(=O)(=O)c1ccc(C2=C(c3ccccc3)C(=O)OC2)cc1` [ROFECOXIB], in data set [1], the ED50 came out at 2.5 mg/kg. Further, in data set [2], the UI came out at 3 mm. The inhibition in vivo at 30 mg/kg in data set [4] came out at 81.8%.

Regarding `CCCCCOc1cc(C(C)=O)ccc1NS(C)(=O)=O`, in data set [1], the 50% effective dose (ED50) is 8.18 mg/kg. Moreover, the UI in data set [2] came out at 4 mm. Besides, the inhibition in vivo at 100 mg/kg in data set [3] was found to be 59.6%.

In the case of `CCCCOc1cc(C(C)=O)ccc1N`, the UI in data set [2] is on record as 2 mm. Also, the inhibition in vivo at 100 mg/kg in data set [3] came out at 13.8%.

For the compound `CCCCCCOc1cc(C(C)=O)ccc1NS(C)(=O)=O`, the ED50 in data set [1] turned out to be 2.3 mg/kg. Also, the UI in data set [2] is recorded as 4 mm. In addition, the inhibition in vivo at 100 mg/kg in data set [3] is 76.8%.

Consider `CC(=O)c1ccc(N)c(OC2CCCCC2)c1`, for which, in data set [2], the UI worked out at 3 mm. In addition, the inhibition in vivo at 100 mg/kg in data set [3] was 19%.

As to `CCCCCCOc1cc(C(C)=O)ccc1N`, in data set [2], the UI is recorded as 3 mm. The inhibition in vivo at 100 mg/kg in data set [3] turned out to be 14.1%.

Consider `COc1ccc2c(c1)c(CC(=O)O)c(C)n2C(=O)c1ccc(Cl)cc1` [INDOMETHACIN], for which the ED50 in data set [1] was 2 mg/kg. Besides, the UI in data set [2] came to 22.3 mm. Also, in data set [5], the inhibition in vivo at 10 mg/kg came out at 79.7%.

Turning to `CCCCOc1cc(C(C)=O)ccc1NS(C)(=O)=O`, the ED50 in data set [1] turned out to be 2 mg/kg. Moreover, the UI in data set [2] is given as 5 mm. The inhibition in vivo at 100 mg/kg in data set [3] turned out to be 72.7%.

For the compound `CCCCCOc1cc(C(C)=O)ccc1N`, the UI in data set [2] was 2 mm. Also, in data set [3], the inhibition in vivo at 100 mg/kg was determined as 9.88%.

The ED50 is the dose that gives a 50% effect, or the effect in half of the subjects. A word on the inhibition in vivo: it is the drop in the measured response relative to a control, in per cent.
